From ChEMBL document CHEMBL1955807, “Enaminones 12. An explanation of anticonvulsant activity and toxicity per Linus Pauling's clathrate hypothesis” (Eur J Med Chem, 2012)
The source made the active and inactive calls. No cut-off for these calls is given here.

Experiments:
[1] = test system: Mus musculus; assay: Anticonvulsant activity in CF1 mouse assessed as protection against maximal electroshock-induced seizure up to 300 mg/kg, ip after 30 mins to 4 hrs; assay type: functional, organism-based; design: dose 300 mg/kg
Summary of the method: (§1)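 Phase I screen in mice: compounds suspended in 30% poly(ethylene glycol) 400 and given ip at three dose levels (30, 100 and 300 mg/kg). Anticonvulsant protection (MES, scPTZ) and neurologic toxicity by rotorod (inability to grasp) recorded 30 min and 4 h after dosing. Results were reported as animals affected over animals tested. Class 1 means activity at ≤100 mg/kg; class 3 means no activity at 300 mg/kg.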

[2] = test system: Mus musculus; assay: Anticonvulsant activity in CF1 mouse assessed as protection against subcutaneous pentylenetetrazole-induced seizure at 300 mg/kg, ip after 30 mins; assay type: functional, organism-based; design: dose 300 mg/kg; summary of the method: as §1
[3] = test system: Mus musculus; assay: Neurotoxicity in CF1 mouse up to 300 mg/kg, ip after 30 mins to 4 hrs by rotarod test; assay type: toxicity, organism-based; design: dose 300 mg/kg, route intraperitoneal; conditions: in vivo; summary of the method: as §1
[4] = test system: Rattus norvegicus; assay: Anticonvulsant activity in Sprague-Dawley rat assessed as protection against subcutaneous pentylenetetrazole-induced seizure at 30 mg/kg, ip after 4 hrs; assay type: functional, organism-based; design: dose 30 mg/kg
[5] = test system: Rattus norvegicus; assay: Anticonvulsant activity in Sprague-Dawley rat assessed as protection against maximal electroshock-induced seizure at 30 mg/kg, ip after 1 hr
[6] = test system: Mus musculus; assay: Toxicity in CF1 mouse assessed as mortality at 30 mg/kg, ip after 4 hrs; assay type: organism-based; design: dose 30 mg/kg, route intraperitoneal; conditions: in vivo
[7] = test system: Mus musculus; assay: Toxicity in CF1 mouse assessed as mortality at 30 mg/kg, ip after 30 mins; assay type: organism-based; design: dose 30 mg/kg, route intraperitoneal; conditions: in vivo, 0.5 h
[8] = test system: Mus musculus; assay: Neurotoxicity in CF1 mouse assessed as myoclonic jerks at 100 mg/kg, ip after 4 hrs by rotarod test; assay type: toxicity, organism-based; design: dose 100 mg/kg, route intraperitoneal; conditions: in vivo; summary of the method: as §1
[9] = test system: Mus musculus; assay: Neurotoxicity in CF1 mouse assessed as muscle spasms at 100 to 300 mg/kg, ip after 30 mins by rotarod test; assay type: toxicity, organism-based, Muscle tissue; design: dose 100-300 mg/kg, route intraperitoneal; conditions: in vivo, 0.5 h; summary of the method: as §1
[10] = test system: Mus musculus; assay: Neurotoxicity in CF1 mouse assessed as muscle spasms at 100 mg/kg, ip by rotarod test; assay type: toxicity, organism-based, Muscle tissue; design: dose 100 mg/kg, route intraperitoneal; conditions: in vivo; summary of the method: as §1
[11] = test system: Mus musculus; assay: Neurotoxicity in CF1 mouse at 100 mg/kg, ip by rotarod test; assay type: toxicity, organism-based; design: dose 100 mg/kg, route intraperitoneal; conditions: in vivo; summary of the method: as §1
[12] = test system: Mus musculus; assay: Neurotoxicity in CF1 mouse at 300 mg/kg, ip after 30 mins by rotarod test; assay type: toxicity, organism-based; design: dose 300 mg/kg, route intraperitoneal; conditions: in vivo, 0.5 h; summary of the method: as §1
[13] = species on record: Rattus norvegicus; assay: Anticonvulsant activity in rat assessed as protection against maximal electroshock-induced seizure; assay type: functional
Summary of the method: (§2)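 Phase VIB in male Sprague-Dawley rats dosed ip. The median effective dose (MES ED50) and median neurotoxic dose (TD50) were determined with confidence limits. Protective index was calculated as TD50/ED50.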

[14] = Neurotoxicity in rat; assay type: toxicity, organism-based; conditions: in vivo; summary of the method: as §2
[15] = species on record: Rattus norvegicus; assay: Protective index, ratio of TD50 for rat to ED50 for rat; summary of the method: as §2
[16] = test system: Mus musculus; assay: Neurotoxicity in CF1 mouse at 300 mg/kg, ip after 30 mins to 4 hrs by rotarod test; assay type: toxicity, organism-based; design: dose 300 mg/kg, route intraperitoneal; conditions: in vivo; summary of the method: as §1
[17] = test system: Mus musculus; assay: Neurotoxicity in CF1 mouse at 100 mg/kg, ip after 30 mins by rotarod test; assay type: toxicity, organism-based; design: dose 100 mg/kg, route intraperitoneal; conditions: in vivo, 0.5 h; summary of the method: as §1
[18] = test system: Mus musculus; assay: Anticonvulsant activity in CF1 mouse assessed as protection against maximal electroshock-induced seizure at 100 mg/kg, ip after 30 mins; assay type: functional, organism-based; design: dose 100 mg/kg; summary of the method: as §1
[19] = test system: Mus musculus; assay: Anticonvulsant activity in CF1 mouse assessed as protection against maximal electroshock-induced seizure at 300 mg/kg, ip after 30 mins to 4 hrs; assay type: functional, organism-based; design: dose 300 mg/kg; summary of the method: as §1
[20] = test system: Mus musculus; assay: Neurotoxicity in CF1 mouse at 300 mg/kg, ip after 4 hrs by rotarod test; assay type: toxicity, organism-based; design: dose 300 mg/kg, route intraperitoneal; conditions: in vivo; summary of the method: as §1
[21] = test system: Mus musculus; assay: Neurotoxicity in CF1 mouse assessed as muscle spasms at 300 mg/kg, ip by rotarod test; assay type: toxicity, organism-based, Muscle tissue; design: dose 300 mg/kg, route intraperitoneal; conditions: in vivo; summary of the method: as §1
[22] = test system: Mus musculus; assay: Anticonvulsant activity in CF1 mouse assessed as protection against maximal electroshock-induced seizure at 100 mg/kg, ip after 15 mins; assay type: functional, organism-based; design: dose 100 mg/kg
[23] = test system: Rattus norvegicus; assay: Anticonvulsant activity in ip dosed Sprague-Dawley rat assessed as protection against maximal electroshock-induced seizure; assay type: functional; summary of the method: as §2
[24] = Neurotoxicity in ip dosed Sprague-Dawley rat by rotarod test; assay type: toxicity, organism-based; conditions: in vivo; summary of the method: as §2
[25] = species on record: Rattus norvegicus; assay: Protective index, ratio of TD50 for Sprague-Dawley rat by rotarod test to ED50 for Sprague-Dawley rat by MES test

Cc1cc(NC2=CC(=O)CCC2)no1
Activity [1]: inactive | Activity [2]: Active | Activity [3]: Non-toxic | Activity [4]: Active | Activity [5]: Active

CC1(C)CC(=O)C=C(N)C1
Activity [6]: Toxic | Activity [7]: Toxic | Activity [8]: Toxic | Activity [9]: Toxic | Activity [1]: inactive | Activity [2]: inactive

NC1=CC(=O)CCC1
Activity [10]: Toxic | Activity [11]: Toxic | Activity [12]: Toxic | Activity [1]: inactive | Activity [2]: inactive

Cc1cc(NC2=CC(=O)C(C(=O)OC(C)(C)C)C(C(F)(F)F)C2)no1 (stereo unspecified)
Activity [1]: inactive | Activity [2]: inactive

CCOC(=O)C1C(=O)C=C(Nc2cc(C)on2)CC1C (stereo unspecified)
ED50 [13]: 68.9 mg/kg | TD50 [14]: > 500 mg/kg | PI [15]: >7.3

Cc1oncc1CNC1=CC(=O)CC(C)C1 (stereo unspecified)
Activity [1]: inactive | Activity [2]: inactive

Cc1cc(NC2=CC(=O)CC(C)(C)C2)no1
Activity [16]: Toxic | Activity [2]: inactive | Activity [17]: Toxic | Activity [18]: Active | Activity [19]: Active

Cc1cc(NC(=O)c2c(C)cccc2C)no1 [SORETOLIDE]
ED50 [13]: 9.2 mg/kg | TD50 [14]: > 500 mg/kg | PI [15]: >54.3

Cc1cc(C(=O)NC2=CC(=O)CCC2)no1
Activity [1]: inactive | Activity [2]: inactive

Cc1cc(C(=O)NC2=CC(=O)CC(C)C2)no1 (stereo unspecified)
Activity [12]: Toxic | Activity [20]: Toxic | Activity [1]: inactive | Activity [2]: inactive

Cc1cc(C(=O)NC2=CC(=O)CC(C)(C)C2)no1
Activity [1]: inactive | Activity [2]: inactive

CC1CC(=O)C=C(N)C1 (stereo unspecified)
Activity [10]: Toxic | Activity [12]: Toxic | Activity [21]: Toxic | Activity [1]: inactive | Activity [2]: inactive

Cc1cc(NC2=CC(=O)C(C(=O)OC(C)(C)C)C(C)C2)no1 (stereo unspecified)
ED50 [13]: 28.1 mg/kg | TD50 [14]: > 500 mg/kg | PI [15]: >17.8

Cc1cc(C(=O)Nc2c(C)cccc2C)no1
ED50 [13]: 5.5 mg/kg | TD50 [14]: > 500 mg/kg | PI [15]: >90.9

Cc1cccc(C)c1NC(=O)c1conc1C
ED50 [13]: 8.9 mg/kg | TD50 [14]: > 500 mg/kg | PI [15]: >56.2

Cc1cc(NC2=CC(=O)CC(C)C2)no1 (stereo unspecified)
Activity [2]: Active | Activity [22]: Active | Activity [17]: Toxic | ED50 [23]: 66 mg/kg | TD50 [24]: > 120 mg/kg | PI [25]: 1.8

Cc1oncc1CNC1=CC(=O)CC(C)(C)C1
Activity [1]: inactive | Activity [2]: inactive
